From PubChem BioAssay
Most compounds without a hit are left out; they make up all but 1.8% or so of the library.
Apaf-1 inh – inhibitors of human Apaf-1 apoptosome, primary screen, biochemical, DEVD-Rh110 fluorescence, uHTS; inhibition, % at 20 µM; reconstituted apoptosome caspase-3 activity; hit rate 0.71% among 330,000; Apoptotic protease-activating factor 1 (Homo sapiens), O14727; active = inhibition of at least 40% at 20 µM
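Material: cell-free apoptosome with Apaf-1, procaspase-3 and caspase-9; Buffer or medium: Hepes pH 7.5 with detergent and BSA; Reagent: cytochrome c trigger plus (Z-DEVD)2-Rh110 caspase-3 substrate; Times: compound with Apaf-1, dATP, procaspase-3 30 min, then 50 min reaction, room temperature; Technique: Rh110 fluorescence intensity.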
EBNA-1 inh – EBNA-1 DNA-binding inhibitors, primary screen, biochemical, fluorescence polarization; inhibition, % at 14.8 µM; hit rate 0.34% among 300,000; AID 1950, 2009; in the data active = inhibition above about 28%
ZTA DNA inh – counter-screen for EBNA-1 inhibitors: inhibitors of Epstein-Barr virus ZTA. P03206. inhibition, % at 11 µM. ZTA-DNA binding, fluorescence polarization. hit rate 0.15% among 320,000; in the data active = inhibition above about 33%
procasp3 activ – activators of human procaspase-3 D3A mutant, primary screen, biochemical, absorbance, PC-3 D3A mutant, single concentration; Caspase-3 (Homo sapiens), P42574; recombinant procaspase-3 D3A, Ac-DEVD-pNA absorbance 405 nm; activation, % at 8.5 µM; hit rate 0.11% among 330,000;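 active = activation above the mean of all tested compounds plus 3 SD, cut at about 21% in these data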
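assay system = Procaspase-3 D3A mutant | signal = absorbance at 405 nm, 0 and 120 min | times = 1 h preincubation plus 2 h reaction at 25 °C | repeats = single replicate | read-out = % activation between DMSO and enzyme-spiked controls | medium = Zinc-free HEPES saline buffer with Triton X-100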
GSTO1 inh – inhibitors of recombinant GSTO1, primary screen, counter-screen for RBBP9 inhibitor project, biochemical, fluorescence polarization; hit rate 1.1% among 300,000; activity-based probe fluorescence polarization; AID 1974, 2009; inhibition, % at 5.96 µM;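 active = inhibition above the campaign mean inhibition plus 3 SD, cut at about 35% in these data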
proCasp7 act – procaspase-7 activators, primary screen, counter-screen for procaspase-3 activator project, biochemical, absorbance, HTS, human | Caspase-7 (Homo sapiens), P55210 | recombinant procaspase-7, Ac-DEVD-pNA absorbance 405 nm; D23A/D198A/D206A triple mutant, cannot self-cleave; scale: DMSO 0, 5 µM enzyme 100 | activation, % at 8.5 µM | hit rate 0.093% among 330,000 | AID 463210, 2010;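 active = percent activation above the screen-wide mean plus 3 SD, cut at about 25% in these data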
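Test system: Procaspase-7 triple mutant (PC-7 D3A). Also added: Ac-DEVD-pNA substrate, 400 µM as added. Schedule: 1 h enzyme–compound preincubation and 2 h substrate reaction, both 25 °C. Signal: p-Nitroaniline absorbance at 405 nm, read at 0 and 120 min. Control set: low DMSO alone, high DMSO plus 5 µM PC-7.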
GSTO1 confirm – GSTO1 inhibitor hit confirmation, counter-screen for RBBP9 inhibitor project, biochemical, fluorescence polarization, triplicate. shares compounds with GSTO1 inh. recombinant GSTO1, probe fluorescence polarization. inhibition, % at 5.96 µM. hit rate 54% among 2,400. AID 2176, 2009;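 active = inhibition above the primary screen's cutoff, its mean inhibition plus 3 SD, cut at about 35% in these data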;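 also: loss of polarization as inhibitors block binding of rhodamine sulfonate ester activity probe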
GSTO1 recomb ABPP – inhibitors of purified human GSTO1, late-stage follow-up, biochemical, gel ABPP, SE-Rh probe, percent inhibition. recombinant GSTO1, gel ABPP SE-Rh probe fluorescence. hit rate 30% among 130. shares compounds with GSTO1 inh. inhibition, % at 1 µM;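 active = inhibition of the enzyme GSTO1 above about 75%, limit read from the data; inactive = inhibition below that limit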
Numbers stand for hits; . = inactive; / = no result shown.

SMILES | Apaf-1 inh | EBNA-1 inh | ZTA DNA inh | procasp3 activ | GSTO1 inh | proCasp7 act | GSTO1 confirm | others
CCc1ccccc1NC(=O)CN1CCN(C(=O)C2CCN(C(=O)/C=C/c3ccccc3)CC2)CC1 | . | / | . | . | / | . | /
COCCN=c1scc(-c2ccco2)n1/N=C/c1ccc(O)c(O)c1O | . | . | . | . | 69 | . | .
CCc1ccccc1OCC(=O)Nc1cccc(S(=O)(=O)NC2=NCCC2)c1 | . | / | . | . | / | . | /
CCc1nnc(NC(=O)C2CCCN2C(=O)Nc2ccccc2)s1 (configuration not stated) | . | . | . | . | . | . | /
CSCCC(NS(=O)(=O)c1ccc(C)cc1)C(=O)N1CCN(S(=O)(=O)c2ccc(F)cc2)CC1 (configuration not stated) | . | . | . | . | . | . | /
CC(C(=O)Nc1ccccc1Br)N1c2cccc3cccc(c23)S1(=O)=O (configuration not stated) | . | . | . | . | . | . | /
Cc1cc(C(=O)Nc2cc(Br)ccc2O)on1 | . | . | . | . | . | . | /
COc1ccccc1CNC(=O)Cn1cccc1C(=O)c1ccccc1 | . | . | . | . | . | . | /
Cc1cc(NC(=O)Cc2cccs2)no1 | . | . | . | . | 44 | . | .
CC1CCN(C2(O)C(=O)Nc3ccc([N+](=O)[O-])cc32)CC1 (configuration not stated) | . | . | . | . | . | . | /
COc1cc(NS(=O)(=O)c2ccc(NC(=S)NC(=O)/C=C/c3ccc(OC)c(OC)c3)cc2)ncn1 | . | . | . | . | . | . | /
C=CCn1c(SCC(=O)c2ccc(O)c(O)c2)nnc1-c1cccnc1 | . | . | . | . | 40 | . | .
N#CCOC(=O)c1cc(S(=O)(=O)N2CCCCC2)ccc1N1CCOCC1 | . | / | . | . | / | . | /
CCc1n[nH]c(=S)n1/N=C/c1c(O)ccc2ccccc12 | . | . | . | . | 38 | . | .
Cc1nc2ccccc2c(=O)n1/N=C/c1ccc(O)c(O)c1O | . | . | . | . | 71 | . | .
C=C(C)CNC(=S)N=Nc1c(O)[nH]c2ccc([N+](=O)[O-])cc12 | . | . | . | . | 42 | . | 37
Cc1ccccc1N(Cc1cc(=O)[nH]c2ccccc12)C(=O)CCl | . | . | . | . | 74 | . | 75 | GSTO1 recomb ABPP=.
Cc1ccc(-c2nn(CCC#N)cc2C=C(C#N)C#N)cc1 | . | . | . | . | . | . | /
N#CC(=C=[N-])c1nc2ccccc2nc1-[n+]1cccc(NC(=O)c2cccs2)c1 | . | . | . | . | 54 | . | .
CC(C)(O)CC[C@@H](O)[C@](C)(O)[C@H]1CC[C@@]2(O)C3=CC(=O)[C@@H]4C[C@@H](O)[C@@H](O)C[C@]4(C)[C@H]3CC[C@]12C | . | . | . | . | 39 | . | .
COc1ccc(OC)c(C2CC(=O)N3CN(c4ccc(C)c(Cl)c4)CSC3=C2C#N)c1 (configuration not stated) | . | . | . | . | . | . | /
CC(C)NC(=O)N(C)C[C@H]1Oc2c(NC(=O)C3CCCCC3)cccc2C(=O)N([C@H](C)CO)C[C@@H]1C | . | / | / | . | / | . | /
COc1cc(NC(=O)c2cnc(N)s2)cc(C(=O)Nc2cccc(C(F)(F)F)c2)c1 | . | . | . | . | . | . | /
